# Assay outcomes from PubChem BioAssay.
# Rows were chosen to be rich in hits. Some 2.4% of all compounds tested hit in one or more screens of this group.
# MT1-MMP act inh: MT1-MMP (human) activation inhibition; 0.061% of 360,000 active; P50281; GFP/RFP ratio change, % at 20 µM; AID 651647; HT1080 RFP-PRO-GFP cells, GFP/RFP ratio fluorescence, overnight; percent of plate control window, DMSO zero;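 active = GFP/RFP ratio change of at least 30% with cell ATP level not reduced by more than half and red fluorescence within 50% of control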
#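 Test system: HT1080 RFP-PRO-GFP cells; Benchmarks: DMSO and RFP-L50D-GFP cell wells; Timing: cells overnight before dosing, compound overnight, 37 °C, 5% CO2; Compound: one 20 µM compound dose with 1% DMSO; Read-out: GFP/RFP fluorescence ratio.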
# SENP1 inh: SENP1 (human) catalytic domain inhibition; recombinant SENP1 catalytic domain, CyPet-SUMO1-YPet FRET cleavage; inhibition, % at 10 µM; 0.21% of 360,000 active; AID 624204;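 active = inhibition at least 30% at 10 µM, raw YFP signal under a set limit, fluorescence ratio 0.5 to 1.5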;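 also: 0% = enzyme with DMSO and 100% = no enzyme wells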
#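 Assay system: hSENP1 catalytic domain, recombinant. Amount: SENP1 enzyme, 20 pM final. Schedule: 50 min reaction, RT, dark. Technique: FRET, CFP and YFP emission. Control set: no-enzyme wells low, DMSO-plus-enzyme wells high control.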
# NRP1-CendR mod: alters CendR peptide binding to human NRP-1 | O14786 | FAM-RPARPAR peptide binding to NRP-1, fluorescence polarization | 0.85% of 360,000 active | inhibition, % at 25 µM | AID 602438;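 active = inhibition or corrected inhibition above about 18%, plus a signal ratio from 0.5 to 1.5, limit read from the data, passing the limit was not always enough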
# Target sequence (O14786 whole entry, looked up): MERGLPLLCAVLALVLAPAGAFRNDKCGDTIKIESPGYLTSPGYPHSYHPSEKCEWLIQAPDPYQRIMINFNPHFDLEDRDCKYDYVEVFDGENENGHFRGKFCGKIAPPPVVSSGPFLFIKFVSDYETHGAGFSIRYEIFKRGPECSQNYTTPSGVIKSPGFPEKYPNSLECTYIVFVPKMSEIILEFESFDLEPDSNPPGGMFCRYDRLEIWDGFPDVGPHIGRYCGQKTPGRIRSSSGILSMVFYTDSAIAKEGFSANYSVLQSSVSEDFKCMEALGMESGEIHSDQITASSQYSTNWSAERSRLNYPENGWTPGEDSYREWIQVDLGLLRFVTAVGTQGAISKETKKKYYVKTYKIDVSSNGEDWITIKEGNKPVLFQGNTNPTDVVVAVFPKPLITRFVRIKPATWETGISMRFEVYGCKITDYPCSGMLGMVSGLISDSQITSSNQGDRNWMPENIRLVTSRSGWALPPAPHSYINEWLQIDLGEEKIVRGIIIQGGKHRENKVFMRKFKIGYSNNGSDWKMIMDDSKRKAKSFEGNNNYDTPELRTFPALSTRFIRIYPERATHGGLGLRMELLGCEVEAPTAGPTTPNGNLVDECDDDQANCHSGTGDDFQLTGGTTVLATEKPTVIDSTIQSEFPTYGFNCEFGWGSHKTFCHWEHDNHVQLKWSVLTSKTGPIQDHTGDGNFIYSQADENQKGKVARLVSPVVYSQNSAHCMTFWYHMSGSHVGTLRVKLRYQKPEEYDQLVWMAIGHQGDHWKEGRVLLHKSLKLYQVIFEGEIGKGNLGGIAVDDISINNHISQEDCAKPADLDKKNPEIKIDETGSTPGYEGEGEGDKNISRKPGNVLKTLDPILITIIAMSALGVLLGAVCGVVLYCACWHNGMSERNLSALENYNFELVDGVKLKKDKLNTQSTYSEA
# DAGLB inhibitor: blocks human DAGLB lipase activity. HEK293T DAGLB membrane lysate, EnzChek fluorogenic substrate. AID 504411. 0.059% of 340,000 active. inhibition, % at 5.17 µM. Q8NCG7; in the data active = inhibition above about 34%;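 also: 0% = enzyme with vehicle and 100% = wells lacking enzyme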
# Myeloid diff 2: myeloid differentiation induction; ER-HoxA9 myeloid progenitors, lysozyme-GFP differentiation, flow cytometry; 1% of 360,000 active; calls only at 10 µM;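 active = normalized GFP-positive differentiation at or above the plate's own cutoff, the solvent-only control mean plus 3 SD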;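 also: cells exposed to compound for four days before flow analysis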
# MIN6 prolif: MIN6 beta-cell proliferation induction; MIN6 cells proliferation, ATPlite luminescence, 48 h; cells starved in 0.2% serum; 100% = growth in 10% serum; proliferation, % at 10 µM; 0.29% of 330,000 active;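 active = compounds whose signal lies at least 3.5 SD above the mean of all wells on their plate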;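 also: 0% = DMSO-treated cells in low-serum medium and 100% = 10% serum control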
# The depositor's hits bear a star; i = inactive; x = no result given; + = active, no number.
SMILES,MT1-MMP act inh,SENP1 inh,NRP1-CendR mod,DAGLB inhibitor,Myeloid diff 2,MIN6 prolif
O=C(c1cccc(Cl)c1)N1CCCC(c2ccc(Cl)cc2)=N1,-1,1,-6,-3,i,-4
CC1(C)CC(=O)C2=C(C1)OC(N)=C(C#N)C2c1ccccc1[N+](=O)[O-] (stereo unspecified),-62,-25,36*,-2,i,-2
O=C(c1ccc(F)cc1)N1CCN(c2ncccn2)CC1,3,0,10,-1,i,-3
CCOc1ccc(NC(=O)CC2SC(=O)N(c3ccccc3)C2=O)cc1 (stereo unspecified),-1,1,-4,18,i,-1
Cc1[nH]c2c(Cl)cccc2c(=O)c1CN1CCCC1,0,-7,20*,-3,i,-2
O=C(NCc1nnc(SCC(=O)N2CCOCC2)o1)c1c(F)cccc1F,1,1,12,1,i,-2
CCOc1ccccc1NC(=O)Cn1c(=O)c2ccccc2n(CC)c1=O,-1,1,-1,3,i,1
C=CCOn1c(=O)c(-c2ccc(Cl)cc2)[n+]([O-])c2ccccc21,2,-7,1,-6,i,0
COc1cccc(NC(=O)CN(C)CC(=O)Nc2ccc(C)c([N+](=O)[O-])c2)c1,-5,2,1,-4,+,4
O=C1c2cccc3cccc(c23)C(=O)N1Cc1cccnc1,-1,2,-6,1,i,-1
c1ccc(-c2noc(-c3cccnc3)n2)nc1,-5,2,8,-1,+,-3
Cc1ccc(CSc2nccc(-c3c(C)nc4ccccn34)n2)cc1,-7,2,-1,x,i,1
O=C(CNC(=O)c1ccccc1F)OCn1nnc2ccccc2c1=O,1,0,-9,1,i,-1
COC(=O)c1ccc(NC(=O)C(=O)N2CCN(C(=S)Nc3cccc(OC)c3)CC2)cc1,1,1,-9,-1,i,0
O=C(NCC1CCCCC1)c1ccc(F)c(S(=O)(=O)N2CCOCC2)c1,5,2,21*,0,i,-1
CC(C)C(NC(=O)c1ccco1)C(=O)OCC(=O)c1ccccc1 (stereo unspecified),0,1,6,-2,i,-2
Cn1cc(C(=O)c2ccc(Cl)cc2Cl)cc1C(=O)N/N=C(\N)COc1ccccc1,-8,1,36*,4,i,-3
Cc1ccc(Cn2c(CCNc3nc(-c4ccc(C)cc4)cs3)nc3cc(C(=O)NCCCO)ccc32)cc1,4,0,10,3,i,-5
C[C@H](CO)N1C[C@H](C)[C@@H](CN(C)Cc2cccnc2)Oc2cc(-c3cccnc3)ccc2S1(=O)=O,3,0,-12,1,i,x
CN(CC(=O)Nc1ccc(F)c(F)c1F)C(=O)c1ccc2c(c1)S(=O)(=O)N=C1CCCCCN12,1,1,8,1,i,0
NC(=O)C1=C[C@H](C2CCCCC2)C[C@H](OCc2ccc(CO)cc2)O1,6,0,28*,-1,i,7
CC1CCCN(S(=O)(=O)c2ccc(C(=O)Nc3nnc(-c4ccccn4)o3)cc2)C1 (stereo unspecified),-2,0,-3,0,i,-1
Cc1cccn2c(=O)c(C(=O)NC3CCCCC3C)c(O)nc12 (stereo unspecified),0,-1,44*,0,i,-6
CO/N=C/CC(=O)c1cnc(-c2ccc(Cl)cc2)s1,-8,-11,26*,0,i,-6
Cc1ccc2c(c1)S/C(=C/c1ccc[n+](C)c1)N2CCO,-33,-1,-6,1,+,-7
SMILES,MT1-MMP act inh,SENP1 inh,NRP1-CendR mod,DAGLB inhibitor,Myeloid diff 2,MIN6 prolif
O=C(NCCCNCc1ccccc1)c1ccncc1,1,-1,13,2,i,-1
COCCn1c(SCC(=O)NNC(=O)c2ccccc2)nc2ccccc21,0,0,-8,-1,i,-1
CCOc1cc(C2NC(=O)NC(c3ccccc3)=C2C(C)=O)ccc1OCC(N)=O (stereo unspecified),x,-6,47*,3,i,-1
Cc1ccc(NC(=O)CCS(=O)(=O)c2ccccc2)cc1S(=O)(=O)N1CCOCC1,5,0,0,-1,i,-1
CNC(=S)N/N=C/c1cc(Br)cc(Br)c1O,4,-23,-4,17,i,0
Cc1ccccc1CSc1nnc(-c2ccco2)n1Cc1ccco1,-1,-2,-1,-2,+,-1
CCOC(=O)[C@]12CCCC=C1N(CCc1ccc(OC)c(OC)c1)C(=O)[C@H](CC(=O)NCC13CC4CC(CC(C4)C1)C3)C2,-7,-1,-3,x,i,x
COc1ccc(C(=O)C2CCCN(C(=O)c3c4c(nn3C)CCCC4)C2)cc1F (stereo unspecified),3,3,17,-1,+,-2
CC(C)c1ccc2[nH]c3nc(SCC(=O)NC4CC4)nnc3c2c1,5,-16,-13,2,+,-2
COc1cc(C(=O)NC(C)Cc2ccccn2)ccc1OC1CCN(C(C)=O)CC1 (stereo unspecified),-4,-3,20*,1,i,-2
CN(C(=O)c1ccc(NC(=O)Cc2cccc(NC(=O)C3CCCN(C(=O)C4CCC4)C3)c2)cc1)C1CCCC1 (stereo unspecified),2,0,8,0,i,-5
CC(OC(=O)c1ccc(=O)n(Cc2ccccc2)n1)C(=O)Nc1cccc(Cl)c1 (stereo unspecified),-4,2,17*,1,i,0
Cc1[nH]n(C(N)=S)c(=O)c1N=Nc1ccc([N+](=O)[O-])cc1Cl,-1,9,39*,14,i,-2
Cc1cc(-n2c(C)cc(C(=S)N3CCOCC3)c2C)ccc1Br,-2,0,-12,-3,i,-4
Cc1ccc(-n2c(-c3nn(C)c(C)c3Cl)n[nH]c2=S)cc1,-1,1,20*,0,i,-2
O=C(CSc1ncnc2nc[nH]c12)N1CCN(c2ccccc2)CC1,0,-2,-4,2,+,-2
